In the library only some 1.4% were active in any assay of this set; here they are far more common.
PKA-R2B act – activators of human PKA-R2B complex; P22694+P31323; PKA-R2B holoenzyme dissociation, Cy5-IP20 fluorescence polarization; R2B truncated from residue 108, S112A mutant; 0% DMSO only, 100% 113 µM cGMP; activation, % at 11.4 µM; 340,000 compounds, 0.079% hits;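 active = activation above a cutoff set at the mean over all compounds plus 3 SD, cut at about 18% in these data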;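 also: higher means more holoenzyme dissociation and a rise in polarization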
PKA-R1A activ – activates the PKA-R1A holoenzyme complex. PKA-R1A dissociation, Cy5-IP20 fluorescence polarization; scaled: DMSO 0%, 113 µM cGMP 100%. AID 504707. 340,000 compounds, 0.083% hits. activation, % at 11.4 µM;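 active = percent activation above the mean of all tested compounds plus 3 SD, cut at about 19% in these data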;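 also: higher means more PKAc released from R1A so a rise in polarization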
Vif inh – HIV Vif inhibition | inhibition, % at 7.49 µM | AID 602346 | 340,000 compounds, 0.35% hits | HEK293T cells, Vif self-association by quenched fluorescence, imaging, 24 h; in the data active = inhibition above about 50%, passing the limit was not always enough
SR-BI DiI-HDL act – enhances SR-BI lipid uptake from DiI-HDL. CHO ldlA[mSR-BI] cells, DiI-HDL uptake fluorescence, 3 h; 100 = double the neutral-control signal. activation, % at 12.5 µM. AID 504775. 320,000 compounds, 0.096% hits;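 active = mean replicate activation of at least 60% and every replicate at or above 60%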;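 also: 0% = median plate neutral-control signal and 100% = twice that signal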
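Material – SR-BI-overexpressing, LDLR-lacking CHO cells · Medium – BSA-supplemented, HEPES-buffered Ham's F12, pH 7.4 · Doses – single concentration · Times – compound with DiI-HDL co-incubation, 3 h at 37 °C · Measured by – bottom-read fluorescence, 550/595 nm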
SR-BI DiI inh – blocks mouse SR-BI lipid uptake from DiI-HDL. inhibition, % at 12.5 µM. AID 488896. 320,000 compounds, 0.96% hits. Q61009. ldlA[mSR-BI] CHO cells, DiI-HDL uptake fluorescence, 3 h;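 active = mean replicate inhibition of at least 70% and a set share of replicates each scoring 70 or more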;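 also: 0% = median of neutral control wells and 100% = median of positive control wells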
Target sequence (Q61009 whole entry, looked up): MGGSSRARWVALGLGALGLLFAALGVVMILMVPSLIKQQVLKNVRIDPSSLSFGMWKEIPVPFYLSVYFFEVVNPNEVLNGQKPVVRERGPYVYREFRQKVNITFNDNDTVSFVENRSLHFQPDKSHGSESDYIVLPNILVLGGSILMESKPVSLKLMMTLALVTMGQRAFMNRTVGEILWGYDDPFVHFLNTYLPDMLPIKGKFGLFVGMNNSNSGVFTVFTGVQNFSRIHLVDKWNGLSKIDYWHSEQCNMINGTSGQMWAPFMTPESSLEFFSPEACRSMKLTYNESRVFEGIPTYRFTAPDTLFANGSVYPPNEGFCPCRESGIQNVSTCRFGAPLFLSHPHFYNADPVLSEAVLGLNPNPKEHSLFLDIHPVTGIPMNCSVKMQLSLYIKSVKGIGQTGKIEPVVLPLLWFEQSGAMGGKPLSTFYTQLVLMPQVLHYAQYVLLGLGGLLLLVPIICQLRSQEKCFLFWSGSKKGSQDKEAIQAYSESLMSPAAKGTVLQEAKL
* = called active by the depositor; . = not tested or not shown.

SMILES	PKA-R2B act	PKA-R1A activ	Vif inh	SR-BI DiI-HDL act	SR-BI DiI inh
CC(=O)Nc1ccc(/C(C)=N/Nc2nc(Nc3ccccc3)nc(N3CCOCC3)n2)cc1	-3	-5	6	-85	85*
COc1cc(C=C2CCCC(=Cc3ccc(OCC4CO4)c(OC)c3)C2=O)ccc1OCC1CO1 (centres undefined)	-1	5	62*	.	.
Cc1cccc(C(=O)NCCC(=O)NCc2ccccc2Cl)c1	-2	4	54*	5	-5
CC1CCN(c2ccc3c(c2)S(=O)(=O)c2cccc(C(=O)NCc4cccc(F)c4)c2C3=O)CC1	-1	-7	8	-22	22
O=C(CCc1ccccc1)NNC(=O)c1cc(Cl)ccc1O	0	3	2	-115	115*
CCOc1ccc(N(C(C)C(=O)N/N=C(\C)c2cccc(NC(=O)c3ccccc3)c2)S(C)(=O)=O)cc1 (centres undefined)	-4	2	-10	-78	78*
Cc1cc(Cl)ccc1NC(=O)C1CCCN1C(=O)c1cccs1 (centres undefined)	1	3	-1	36	-36
O=C(CCCN1C(=O)c2ccccc2C1=O)Nc1nncs1	-4	2	60*	15	-15
CC(C)(C)[C@H]1COC(=O)[C@H](NC(=O)OCC2c3ccccc3-c3ccccc32)C/C=C\C[C@@H](CC(=O)N[C@H](CO)Cc2ccccc2)C(=O)N1	-8	-17	1	-27	27
Cc1ccc2c(c1)N(CC(=O)N1CCCCCC1)C(=O)C(C)O2 (centres undefined)	5	-4	69*	15	-15
CC(C)(C)c1ccc(C(=O)NCC(=O)NNC(=O)c2ccccc2O)cc1	-3	4	2	-90	90*
N#Cc1c(-c2cccs2)cc(-c2cccs2)[nH]c1=O	.	.	51*	16	-16
Cc1ccc(S(=O)(=O)NC(=O)C2(C)CCN2C(=O)c2cccc(F)c2)cc1 (centres undefined)	.	.	7	.	.
Cc1ccc(Nc2nc(N/N=C\c3ccc4c(c3)OCO4)nc(N3CCOCC3)n2)cc1	-8	-9	-4	-86	86*
CCCCn1c(N)c(N(CCOC)C(=O)CCCc2nc3ccccc3c(=O)[nH]2)c(=O)[nH]c1=O	-10	1	-13	-2	2
COc1ccc(NC(=O)CN2CCN(c3c(C)cc(C)cc3C)CC2)cc1	2	-13	5	-1	1
CC(C)Nc1ccc(C(CC(N)=O)NC(=O)c2ccc(Br)cc2)cc1[N+](=O)[O-] (centres undefined)	-4	0	.	1	-1
C[C@@H]1CN([C@H](C)CO)C(=O)c2cc(Br)cnc2O[C@H]1CN(C)C(=O)CC1CC1	3	-5	-16	.	.
COc1cccc(NC(=O)C(C)Sc2nnc(C3CC3)n2C2CC2)c1 (centres undefined)	0	-3	-4	-33	33
COc1cc2c(cc1NC(=O)CCCCCN1C(=O)CCC1=O)oc1ccccc12	-14	-3	-10	-85	85*
COc1ccc(NS(=O)(=O)c2cccc(C(=O)NN=Cc3ccc(O)c(OC)c3)c2)cc1	-6	-8	-3	-21	21
Cc1noc(C)c1NC(=O)Nc1cccc2c1O[C@H](CN(C)C(=O)Nc1ccc(C(F)(F)F)cc1)[C@@H](C)CN([C@H](C)CO)C2=O	-8	0	6	-79	79*
CCOc1cc(/C=C2/C(=N)N3C=CSC3=NC2=O)ccc1OCCCOc1ccccc1C	-3	3	-8	-102	102*
O/N=C/c1ccc2cccc(O)c2n1	9	-1	-14	.	.
Cc1c(C(=O)Nc2ccc(Cl)cc2)c2ccccn2c1C(=O)c1ccc(F)cc1	1	15	13	-51	51
SMILES	PKA-R2B act	PKA-R1A activ	Vif inh	SR-BI DiI-HDL act	SR-BI DiI inh
c1ccc(-c2cn(-c3ccccc3)c3ncnc(N4CCCCC4)c23)cc1	-1	-2	-10	-17	17
COc1ccc(NC(=O)c2ccc3[nH]c(C)c(C)c3c2)c(OC)c1	-4	-7	0	-109	109*
CCSc1nc(-c2ccc(OC)cc2)cc(-c2ccccc2)c1C#N	-8	6	.	-80	80*
O=C(CCc1nnc(CCCc2ccccc2)o1)NCCN1CCOC1=O	-17	-2	-6	8	-8
COc1ccccc1C1CC(c2ccc(Br)cc2)=NN1C(=O)c1cccnc1 (centres undefined)	-12	-3	1	-74	74*
CCOCc1nnc(NC(=O)C2CC(=O)N(C3CCCC3)C2)s1 (centres undefined)	7	0	-5	11	-11
CC(C)c1ccc(/C=N/NC(=O)c2ccc(-n3cnnn3)cc2)cc1	-6	-4	-4	-84	84*
